Here are results for twelve compounds from ChEMBL document CHEMBL4665633, “Cereblon versus VHL: Hijacking E3 ligases against each other using PROTACs” (Bioorg Med Chem, 2019).

Active and inactive are the calls of the source. No cut-off for these calls is given here.

Assay type in all cases: cell-based
Assay [1] addresses T1, Protein cereblon/von Hippel-Lindau disease tumor suppressor (Homo sapiens, UniProt P40337+Q96SW2). Description: Protac activity at VHL/CRBN in human HeLa cells assessed as pVHL19 protein abundance at 10 nM after 4 hrs by Western blot analysis relative to DMSO. An outline of the steps: (§1)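 HeLa cells (5 × 10⁵, DMEM + 10% FBS, 37 °C, 5% CO₂, ≤30 passages) seeded overnight, then treated 4 h with compound at single or graded concentrations (0.1% v/v DMSO final). RIPA lysates equalised by Bradford; SDS-PAGE and anti-CRBN/anti-VHL immunoblots; bands normalised to β-tubulin and expressed as % of mean DMSO vehicle. DC₅₀ from fit of band intensity versus log[concentration].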
Background: A western blot detects proteins with antibodies after separation by electrophoresis.

Assay [2] addresses T1, Protein cereblon/von Hippel-Lindau disease tumor suppressor. Put plainly: Protac activity at VHL/CRBN in human HeLa cells assessed as pVHL30 protein abundance at 10 nM after 4 hrs by Western blot analysis relative to DMSO. The procedure, abridged: as §1
The target is the same in assay [3]. Description: Protac activity at VHL/CRBN in human HeLa cells assessed as CRBN protein abundance at 10 nM after 4 hrs by Western blot analysis relative to DMSO. An outline of the steps:
as §1

For assay [4] the target is unchanged. Put plainly: Protac activity at VHL/CRBN in human HeLa cells assessed as pVHL19 protein abundance at 1 uM after 4 hrs by Western blot analysis relative to DMSO. The procedure, abridged: (§2)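 HeLa cells seeded overnight, then exposed to 1 µM compound (0.1% v/v DMSO final) over a time course. Cells were DPBS-washed and RIPA-lysed with protease inhibitors and benzonase; equal protein was loaded. Immunoblots for CRBN and VHL isoforms were quantified against β-tubulin and reported relative to the averaged 0.1% DMSO vehicle.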

Assay [5] shares this target. Description: Protac activity at VHL/CRBN in human HeLa cells assessed as pVHL30 protein abundance at 1 uM after 4 hrs by Western blot analysis relative to DMSO. An outline of the steps:
as §2

Assay [6] has the same target. Put plainly: Protac activity at VHL/CRBN in human HeLa cells assessed as CRBN protein abundance at 1 uM after 4 hrs by Western blot analysis relative to DMSO. The procedure, abridged: as §2
The target is the same in assay [7]. Put plainly: Protac activity at VHL/CRBN in human HeLa cells assessed as induction of VHL degradation at 1 uM after 4 hrs by Western blot analysis. The procedure, abridged: as §1
For assay [8] the target is unchanged. Put plainly: Protac activity at VHL/CRBN in human HeLa cells assessed as induction of CRBN degradation at 1 uM after 4 hrs by Western blot analysis relative to control. An outline of the steps: as §1

T1 sequence (P40337 whole entry, looked up): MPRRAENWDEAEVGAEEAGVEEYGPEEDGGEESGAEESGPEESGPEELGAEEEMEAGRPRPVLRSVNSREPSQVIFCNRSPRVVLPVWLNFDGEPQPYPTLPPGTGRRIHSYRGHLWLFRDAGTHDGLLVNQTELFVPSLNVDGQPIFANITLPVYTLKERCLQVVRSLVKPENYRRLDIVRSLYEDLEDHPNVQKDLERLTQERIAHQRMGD
T1 sequence (Q96SW2 whole entry, looked up): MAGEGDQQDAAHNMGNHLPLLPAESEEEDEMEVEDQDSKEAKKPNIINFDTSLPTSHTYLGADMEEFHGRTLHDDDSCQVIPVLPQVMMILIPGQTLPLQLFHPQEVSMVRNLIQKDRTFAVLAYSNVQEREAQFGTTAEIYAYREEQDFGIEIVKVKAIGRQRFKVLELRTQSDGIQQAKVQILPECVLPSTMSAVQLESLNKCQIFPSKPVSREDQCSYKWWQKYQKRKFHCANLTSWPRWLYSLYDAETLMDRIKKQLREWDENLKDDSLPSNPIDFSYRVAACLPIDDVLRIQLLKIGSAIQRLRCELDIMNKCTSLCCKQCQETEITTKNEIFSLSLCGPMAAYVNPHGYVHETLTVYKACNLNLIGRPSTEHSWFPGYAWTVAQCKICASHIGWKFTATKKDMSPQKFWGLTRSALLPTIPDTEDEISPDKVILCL

In the case of `Cc1ncsc1-c1ccc(CNC(=O)[C@@H]2C[C@@H](O)CN2C(=O)[C@@H](NC(=O)COCCOCCOCCOCCOCC(=O)NCCNc2cccc3c2C(=O)N(C2CCC(=O)NC2=O)C3=O)C(C)(C)C)cc1` (stereo not given in full), the Activity in assay [1] turned out to be 92%; in assay [2] it was 53%; in assay [3] it was 81%; in assay [4] it was 103%; in assay [5], 95%; in assay [6], 94%. For the same compound, the result in assay [7] was inactive.

Take `Cc1ncsc1-c1ccc(CNC(=O)[C@@H]2C[C@@H](O)CN2C(=O)[C@@H](NC(=O)COCCOCCOCCOCCOCCOCCOCCOCCOCC(=O)NCCNc2cccc3c2C(=O)N(C2CCC(=O)NC2=O)C3=O)C(C)(C)C)cc1` (stereo not given in full): the Activity was 99% in assay [1]; 54% in assay [2]; 82% in assay [3]; 95% in assay [4]; 91% in assay [5]; 91% in assay [6]. Further, in assay [7], the outcome was inactive.

Turning to `Cc1ncsc1-c1ccc(CNC(=O)[C@@H]2C[C@@H](O)CN2C(=O)[C@@H](NC(=O)C2(F)CC2)C(C)(C)C)c(OCCCCC(=O)NCCNc2cccc3c2C(=O)N(C2CCC(=O)NC2=O)C3=O)c1` (stereo not given in full), the Activity was 100% in assay [1]; 64% in assay [2]; 80% in assay [3]; 134% in assay [4]; 126% in assay [5]; 95% in assay [6]. In addition, the result in assay [7] was inactive.

Regarding `Cc1ncsc1-c1ccc(CNC(=O)[C@@H]2C[C@@H](O)CN2C(=O)[C@@H](NC(=O)C2(F)CC2)C(C)(C)C)c(OCCOCCOCCOCC(=O)NCCNc2cccc3c2C(=O)N(C2CCC(=O)NC2=O)C3=O)c1` (stereo not given in full), the Activity stood at 97% in assay [1]; 76% in assay [2]; 94% in assay [3]; 115% in assay [4]; 113% in assay [5]; 71% in assay [6]. Moreover, the outcome in assay [7] was inactive.

In the case of `Cc1ncsc1-c1ccc(CNC(=O)[C@@H]2C[C@@H](O)CN2C(=O)[C@@H](NC(=O)COCCOCCOCCOCCOCCOCC(=O)NCCNc2cccc3c2C(=O)N(C2CCC(=O)NC2=O)C3=O)C(C)(C)C)cc1` (stereo not given in full), the Activity in assay [1] worked out at 93%; in assay [2] it was 80%; in assay [3], 85%; in assay [4], 97%; in assay [5], 96%; in assay [6], 86%. In addition, the result in assay [7] was inactive.

As to `Cc1ncsc1-c1ccc(CNC(=O)[C@@H]2C[C@@H](O)CN2C(=O)[C@@H](NC(=O)COCCCCCCOCC(=O)NCCNc2cccc3c2C(=O)N(C2CCC(=O)NC2=O)C3=O)C(C)(C)C)cc1` (stereo not given in full), the Activity was 101% in assay [1]; 50% in assay [2]; 75% in assay [3]; 100% in assay [4]; 75% in assay [5]; 65% in assay [6]. Besides, the result in assay [7] was inactive.

As to `Cc1ncsc1-c1ccc(CNC(=O)[C@@H]2C[C@@H](O)CN2C(=O)[C@@H](NC(=O)C2(F)CC2)C(C)(C)SCCOCCOCCOCCOCCOCC(=O)NCCNc2cccc3c2C(=O)N(C2CCC(=O)NC2=O)C3=O)cc1` (stereo not given in full), the Activity in assay [1] was 89%; in assay [2], 87%; in assay [3], 82%; in assay [4] it was 112%; in assay [5], 110%; in assay [6], 68%. In addition, in assay [7], the result was inactive.

`Cc1ncsc1-c1ccc(CNC(=O)[C@@H]2C[C@@H](O)CN2C(=O)[C@@H](NC(=O)C2(F)CC2)C(C)(C)SCCCCC(=O)NCCNc2cccc3c2C(=O)N(C2CCC(=O)NC2=O)C3=O)cc1` (stereo not given in full): the Activity is 93% in assay [1]; 53% in assay [2]; 82% in assay [3]; 117% in assay [4]; 114% in assay [5]; 81% in assay [6]. In addition, the outcome in assay [7] was inactive.

In the case of `Cc1ncsc1-c1ccc(CNC(=O)[C@@H]2C[C@@H](O)CN2C(=O)[C@@H](NC(=O)C2(F)CC2)C(C)(C)C)c(OCCOCCOCCOCCOCCOCC(=O)NCCNc2cccc3c2C(=O)N(C2CCC(=O)NC2=O)C3=O)c1` (stereo not given in full), the Activity in assay [1] is 89%; in assay [2], 76%; in assay [3], 86%; in assay [4], 103%; in assay [5] it was 77%; in assay [6], 46%. The Activity in assay [8] amounted to 54%. Besides, in assay [7], the outcome was inactive.

In the case of `Cc1ncsc1-c1ccc(CNC(=O)[C@@H]2C[C@@H](O)CN2C(=O)[C@@H](NC(=O)C2(F)CC2)C(C)(C)SCCOCCOCCOCC(=O)NCCNc2cccc3c2C(=O)N(C2CCC(=O)NC2=O)C3=O)cc1` (stereo not given in full), the Activity turned out to be 87% in assay [1]; 75% in assay [2]; 78% in assay [3]; 121% in assay [4]; 104% in assay [5]; 71% in assay [6]. Moreover, the outcome in assay [7] was inactive.

Take `Cc1ncsc1-c1ccc(CNC(=O)[C@@H]2C[C@@H](O)CN2C(=O)[C@@H](NC(=O)COCCOCCOCCOCC(=O)NCCNc2cccc3c2C(=O)N(C2CCC(=O)NC2=O)C3=O)C(C)(C)C)cc1` (stereo not given in full): the Activity was 98% in assay [1]; 67% in assay [2]; 91% in assay [3]; 103% in assay [4]; 101% in assay [5]; 94% in assay [6]. The result in assay [7] was inactive.

Turning to `Cc1ncsc1-c1ccc(CNC(=O)[C@@H]2C[C@@H](O)CN2C(=O)[C@@H](NC(=O)COCCOCCOCC(=O)NCCNc2cccc3c2C(=O)N(C2CCC(=O)NC2=O)C3=O)C(C)(C)C)cc1` (stereo not given in full), the Activity came out at 94% in assay [1]; 104% in assay [2]; 91% in assay [3]; 102% in assay [4]; 89% in assay [5]; 91% in assay [6]. Besides, the result in assay [7] was inactive.
